Source: ChEMBL document CHEMBL1129074, “Inhibitors of human immunodeficiency virus type 1 derived from gp41 transmembrane protein: structure--activity studies” (J Med Chem, 1996)
Peptide text beside a SMILES is read from it.

Assays:
MT4 [1] = assay: Inhibitory potency of gp41 fragment against HIV-1 induced cytopathic effect in MT-4 cell assay at 100 uM; type: functional; conditions: Homo sapiens
MT4 [2] = assay: Inhibitory potency of gp41 fragment against HIV-1 induced cytopathic effect in MT-4 cell assay at 5 uM; type: functional; conditions: Homo sapiens
MT4 [3] = assay: Inhibitory potency of gp41 fragment against HIV-1 induced cytopathic effect in MT-4 cell assay at 20 uM; type: functional, Homo sapiens
Method in brief: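 MT4 cells (exponential growth) at 5×10^5 cells/mL infected with HIV-1 IIIB (100× TCID50) for 1 h at 37 °C, diluted 6-fold, added to serially diluted peptide in RPMI 1640/FCS medium; mock-infected controls. After 5 days at 37 °C, 5% CO2, cells lysed with Nonidet-40 and DNA content read by propidium iodide. Inhibition = restoration of infected-cell growth relative to uninfected controls; cytotoxicity measured in parallel.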

Compound	inhibition at 100 µM (MT4 [1]) [%]	Inhibition (MT4 [3]) [%]	other results
CC[C@H](C)[C@H](NC(=O)[C@H](CCCN=C(N)N)NC(=O)[C@H](C)NC(=O)[C@H](CCC(N)=O)NC(=O)[C@H](CC(C)C)NC(=O)[C@H](CCC(N)=O)NC(=O)[C@H](CCCCN)NC(=O)[C@@H](NC(=O)CNC(=O)[C@H](Cc1c[nH]c2ccccc12)NC(=O)[C@@H](NC(=O)[C@@H](NC(=O)[C@H](CC(C)C)NC(=O)[C@H](CCC(N)=O)NC(C)=O)[C@@H](C)O)C(C)C)[C@@H](C)CC)C(=O)O (Ac-QLTVWGIKQLQARI-OH)	0		
CC[C@H](C)[C@H](NC(=O)CNC(=O)[C@H](Cc1c[nH]c2ccccc12)NC(=O)[C@@H](NC(=O)[C@@H](NC(=O)[C@H](CC(C)C)NC(=O)[C@H](CCC(N)=O)NC(=O)[C@H](CC(C)C)NC(=O)[C@H](CC(C)C)NC(=O)[C@H](Cc1c[nH]cn1)NC(=O)[C@H](CCC(N)=O)NC(=O)[C@H](CCC(N)=O)NC(=O)[C@H](C)NC(=O)[C@H](CCC(=O)O)NC(=O)[C@@H](NC(=O)[C@H](C)NC(=O)[C@H](CCCN=C(N)N)NC(=O)[C@H](CC(C)C)NC(=O)[C@H](CC(C)C)NC(=O)[C@H](CC(N)=O)NC(=O)[C@@H](N)CC(N)=O)[C@@H](C)CC)[C@@H](C)O)C(C)C)C(=O)N[C@@H](CCCCN)C(=O)N[C@@H](CCC(N)=O)C(=O)N[C@@H](CC(C)C)C(=O)N[C@@H](CCC(N)=O)C(=O)N[C@@H](C)C(=O)N[C@@H](CCCN=C(N)N)C(=O)N[C@H](C(=O)N[C@@H](CC(C)C)C(=O)N[C@@H](C)C(=O)N[C@H](C(=O)N[C@@H](CCC(=O)O)C(=O)O)C(C)C)[C@@H](C)CC (H-NNLLRAIEAQQHLLQLTVWGIKQLQARILAVE-OH)			inhibition at 5 µM (MT4 [2]): 37%
CCCCCCCCCCCCC(N)C(=O)N[C@H](C(=O)N[C@@H](CCCCN)C(=O)N[C@@H](CCC(N)=O)C(=O)N[C@@H](CC(C)C)C(=O)N[C@@H](CCC(N)=O)C(=O)N[C@@H](C)C(=O)N[C@@H](CCCN=C(N)N)C(=O)N[C@H](C(=O)N[C@@H](CC(C)C)C(=O)N[C@@H](C)C(=O)N[C@H](C(=O)N[C@@H](CCC(=O)O)C(=O)N[C@@H](CCCN=C(N)N)C(=O)N[C@@H](Cc1ccc(O)cc1)C(=O)N[C@@H](CC(C)C)C(=O)N[C@@H](CCCCN)C(=O)N[C@@H](CC(=O)O)C(=O)N[C@@H](CCC(N)=O)C(=O)O)C(C)C)[C@@H](C)CC)[C@@H](C)CC (stereo in doubt; 21)		9	
CC[C@H](C)[C@H](NC(=O)[C@H](CCCN=C(N)N)NC(=O)[C@H](C)NC(=O)[C@H](CCC(N)=O)NC(=O)[C@H](CC(C)C)NC(=O)[C@H](CCC(N)=O)NC(=O)[C@H](CCCCN)NC(=O)[C@@H](NC(=O)CNC(=O)[C@H](Cc1c[nH]c2ccccc12)NC(=O)[C@@H](NC(=O)[C@@H](NC(=O)[C@H](CC(C)C)NC(=O)[C@H](CCC(N)=O)NC(=O)[C@@H](N)CC(C)C)[C@@H](C)O)C(C)C)[C@@H](C)CC)C(=O)O (H-LQLTVWGIKQLQARI-OH)	21		
CC[C@H](C)[C@H](NC(=O)[C@H](CCCN=C(N)N)NC(=O)[C@H](C)NC(=O)[C@H](CCC(N)=O)NC(=O)[C@H](CC(C)C)NC(=O)[C@H](CCC(N)=O)NC(=O)[C@H](CCCCN)NC(=O)[C@@H](NC(=O)CNC(=O)[C@H](Cc1c[nH]c2ccccc12)NC(=O)[C@@H](NC(=O)[C@@H](NC(=O)[C@H](CC(C)C)NC(=O)[C@@H](N)CCC(N)=O)[C@@H](C)O)C(C)C)[C@@H](C)CC)C(=O)O (H-QLTVWGIKQLQARI-OH)	0		
CCCCCCCCCCCCC(N)C(=O)N[C@H](C(=O)N[C@@H](CCCCN)C(=O)N[C@@H](CCC(N)=O)C(=O)N[C@@H](CC(C)C)C(=O)N[C@@H](CCC(N)=O)C(=O)N[C@@H](C)C(=O)N[C@@H](CCCN=C(N)N)C(=O)N[C@H](C(=O)N[C@@H](CC(C)C)C(=O)N[C@@H](C)C(=O)N[C@H](C(=O)N[C@@H](CCC(=O)O)C(=O)N[C@@H](CCCN=C(N)N)C(=O)N[C@@H](Cc1ccc(O)cc1)C(=O)N[C@@H](CC(C)C)C(=O)N[C@@H](CCCCN)C(=O)N[C@@H](CC(=O)O)C(=O)N[C@@H](CCC(N)=O)C(=O)O)C(C)C)[C@@H](C)CC)[C@@H](C)CC (stereo in doubt; 22)		0	
